Results reported in publication PMC6982536 (Nature chemical biology, 2019).

Assays:
FKBP/FRB^T2098L = FKBP/FRB^T2098L (Homo sapiens, UniProt P42345+P62942, T2098L); type: cell-based; conditions: high ligand concentration, Fig. 3a conditions 11 and 12
FKBP/FRB = conditions: read-out: EC50 (published value); cited from earlier work
NarX/NarL = type: cell-based
How it was run: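 HEK293 (37 °C, 5% CO2, DMEM) seeded at 50 000 cells/well 24 h before Lipofectamine 2000 transfection with 400 ng DNA, including NarL and a NarL-inducible Cerulean reporter. After 4 h, medium was replaced with fresh medium ± ligand. At 48 h, cells were Accutase-detached for flow cytometry. Total intensity (mean Cerulean of reporter-positive cells × positive fraction) was normalised to mCherry transfection-control total intensity.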

CMV promoter = assay: iRFP expression from the CMV promoter in HEK cells with ligand; type: cell-based; conditions: 1µM of procaterol or 2 µM of epinephrine vs DMEM
How it was run: (§1)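 HEK293 cultured at 37 °C, 5% CO2 in DMEM were seeded at 50 000 cells/well 24 h before transfection. Transfection used 400 ng reporter-containing DNA with Lipofectamine 2000 (3.75 µl per 1 µg DNA). Four hours later, medium was swapped for fresh medium with or without ligand.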

EF1α promoter = assay: iRFP expression from the EF1α promoter in HEK cells with ligand; type: cell-based; conditions: 1µM of procaterol or 2 µM of epinephrine vs DMEM
How it was run: as §1

[1] = target: β2AR^∆C::V2R^∆N::H^mut / β-arrestin::N^mut (Homo sapiens, UniProt P07550); assay: GPCR/β-arrestin interaction rewired via TCS; type: cell-based

Sequence of FKBP/FRB^T2098L (P62942 whole entry): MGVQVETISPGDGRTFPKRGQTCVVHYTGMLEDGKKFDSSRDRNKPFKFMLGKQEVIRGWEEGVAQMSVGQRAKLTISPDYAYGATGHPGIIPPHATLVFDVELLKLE
Sequence of FKBP/FRB^T2098L (P42345 2012-2144 T2098L limits assumed): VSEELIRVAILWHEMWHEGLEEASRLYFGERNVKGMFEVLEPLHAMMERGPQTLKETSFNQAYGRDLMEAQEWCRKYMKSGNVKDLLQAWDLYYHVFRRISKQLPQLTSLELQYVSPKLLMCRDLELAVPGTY

Compound | dynamic range of ligand-induced signaling (FKBP/FRB^T2098L) | EC50 (FKBP/FRB) | effect on wild-type NarX/NarL signaling (NarX/NarL; A/C, Fig. 3a conditions 2 and 3) | induction of the CMV promoter (CMV promoter) | effect on EF1α promoter (EF1α promoter) | EC50 [1] | effect on signaling via NarX/NarL system (NarX/NarL; procaterol, Fig. 4b conditions 2 and 3)
CO[C@H]1[C@@H](O)[C@H](C)C[C@H](C)/C=C/C=C/C=C(\C)[C@@H](c2c[nH]c3c(C)cccc23)C[C@@H]2CC[C@@H](C)[C@@](O)(O2)C(=O)C(=O)N2CCCC[C@H]2C(=O)O[C@H]([C@H](C)C[C@@H]2CC[C@@H](O)[C@H](OC)C2)C[C@H](O)[C@H](C)/C=C(\C)[C@H]1O [A/C, C16-(S)-7-methylindolerapamycin] | above 3 orders of magnitude | 10 nM | did not affect |  |  |  | 
CNC[C@H](O)c1ccc(O)c(O)c1 [Epinephrine] |  |  |  | factor of two | not affected |  | 
CCC(NC(C)C)C(O)c1ccc(O)c2[nH]c(=O)ccc12 (stereo not drawn) [Procaterol] |  |  |  | factor of two | not affected | 5 nM | did not affect
